Results as given in ChEMBL document CHEMBL3102739, “Synthesis and antiproliferative activity of conformationally restricted 1,2,3-triazole analogues of combretastatins in the sea urchin embryo model and against human cancer cell lines” (Bioorg Med Chem, 2014).

Experiments:
SK-OV-3 = assay: Growth inhibition of human SKOV3 cells after 48 hrs by SRB assay; assay type: functional; conditions: SK-OV-3, 48 h
[1] = Growth inhibition of human UO31 cells after 48 hrs by SRB assay; assay type: functional; conditions: UO-31, 48 h
CCRF-CEM = assay: Growth inhibition of human CCRF-CEM cells after 48 hrs by SRB assay; assay type: functional
SN12C = assay: Growth inhibition of human SN12C cells after 48 hrs by SRB assay; assay type: functional
OVCAR-8 = assay: Growth inhibition of human OVCAR8 cells after 48 hrs by SRB assay; assay type: functional; conditions: OVCAR-8, 48 h
[2] = Growth inhibition of human Hs578T cells after 48 hrs by SRB assay; assay type: functional; conditions: Hs-578T
786-0 = assay: Growth inhibition of human 786-0 cells after 48 hrs by SRB assay; assay type: functional; conditions: 786-0, 48 h
[3] = Growth inhibition of human RXF393 cells after 48 hrs by SRB assay; assay type: functional; conditions: RXF 393, 48 h
COLO 205 = assay: Growth inhibition of human COLO205 cells after 48 hrs by SRB assay; assay type: functional; conditions: COLO 205, 48 h
HCT-15 = assay: Growth inhibition of human HCT15 cells after 48 hrs by SRB assay; assay type: functional; conditions: HCT-15, 48 h
KM12 = assay: Growth inhibition of human KM12 cells after 48 hrs by SRB assay; assay type: functional; conditions: KM12, 48 h
A498 = assay: Growth inhibition of human A498 cells after 48 hrs by SRB assay; assay type: functional; conditions: A498, 48 h
NCI-H522 = assay: Growth inhibition of human NCI-H522 cells after 48 hrs by SRB assay; assay type: functional; conditions: NCI-H522, 48 h
MCF7 = assay: Growth inhibition of human MCF7 cells after 48 hrs by SRB assay; assay type: functional; conditions: MCF7, 48 h
HCT-116 = assay: Growth inhibition of human HCT116 cells after 48 hrs by SRB assay; assay type: functional; conditions: HCT-116, 48 h
Paracentrotus lividus [4] = assay: Antimitotic activity against sea urchin embryo free-swimming blastula model assessed as embryo spinning compound treated at 8 to 10 hrs post-fertilization measured after 0.25 to 20 hrs; assay type: functional, Blastula stage
MOLT-4 = assay: Growth inhibition of human MOLT4 cells after 48 hrs by SRB assay; assay type: functional; conditions: MOLT-4, 48 h
NCI-H226 = assay: Growth inhibition of human NCI-H226 cells after 48 hrs by SRB assay; assay type: functional; conditions: NCI-H226, 48 h
[5] = Growth inhibition of human SF539 cells after 48 hrs by SRB assay; assay type: functional; conditions: SF-539, 48 h
HT-29 = assay: Growth inhibition of human HT-29 cells after 48 hrs by SRB assay; assay type: functional; conditions: HT-29, 48 h
IGROV-1 = assay: Growth inhibition of human IGROV1 cells after 48 hrs by SRB assay; assay type: functional; conditions: IGROV-1, 48 h
[6] = Growth inhibition of human NCI-ADR-RES cells after 48 hrs by SRB assay; assay type: functional
A549 = assay: Growth inhibition of human A549 cells after 48 hrs by SRB assay; assay type: functional; conditions: A549, 48 h
MDA-MB-231 = assay: Growth inhibition of human MDA-MB-231 cells after 48 hrs by SRB assay; assay type: functional; conditions: MDA-MB-231, 48 h
MDA-MB-435 = assay: Growth inhibition of human MDA-MB-435 cells after 48 hrs by SRB assay; assay type: functional; conditions: MDA-MB-435, 48 h
[7] = Growth inhibition of human HCC2998 cells after 48 hrs by SRB assay; assay type: functional; conditions: HCC 2998, 48 h
SR = assay: Growth inhibition of human SR cells after 48 hrs by SRB assay; assay type: functional
SK-MEL-5 = assay: Growth inhibition of human SK-MEL-5 cells after 48 hrs by SRB assay; assay type: functional; conditions: SK-MEL-5, 48 h
SNB-75 = assay: Growth inhibition of human SNB75 cells after 48 hrs by SRB assay; assay type: functional; conditions: SNB-75, 48 h
DU-145 = assay: Growth inhibition of human DU145 cells after 48 hrs by SRB assay; assay type: functional; conditions: DU-145, 48 h
BT-549 = assay: Growth inhibition of human BT549 cells after 48 hrs by SRB assay; assay type: functional; conditions: BT-549, 48 h
K562 = assay: Growth inhibition of human K562 cells after 48 hrs by SRB assay; assay type: functional; conditions: K562, 48 h
[8] = Growth inhibition of human UACC257 cells after 48 hrs by SRB assay; assay type: functional; conditions: UACC-257, 48 h
OVCAR-3 = assay: Growth inhibition of human OVCAR3 cells after 48 hrs by SRB assay; assay type: functional; conditions: OVCAR-3, 48 h
SF-268 = assay: Growth inhibition of human SF268 cells after 48 hrs by SRB assay; assay type: functional; conditions: SF-268, 48 h
Paracentrotus lividus [9] = assay: Antimitotic activity against sea urchin embryo model assessed as cleavage arrest of fertilized egg compound treated at 8 to 20 mins post-fertilization and 45 to 55 mins prior to first mitotic cycle completion measured 2.5 to 5.5 hrs post-fertilization; assay type: functional
Procedure, shortened: (§1)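 Fertilized eggs are exposed 8–20 min after fertilization to 2-fold decreasing concentrations. Stocks are 10 mM in DMSO, then diluted 10-fold in 95% EtOH; final DMSO is at most 0.05% and EtOH at most 1%. Embryos are kept as a monolayer, up to 2000 embryos/mL, in filtered seawater at room temperature. The value is the threshold concentration giving cleavage alteration, embryo death before hatching or full mitotic arrest. Duplicates were run.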

NCI-H460 = assay: Growth inhibition of human NCI-H460 cells after 48 hrs by SRB assay; assay type: functional; conditions: NCI-H460, 48 h
NCI-H23 = assay: Growth inhibition of human NCI-H23 cells after 48 hrs by SRB assay; assay type: functional; conditions: NCI-H23, 48 h
MDA-MB-468 = assay: Growth inhibition of human MDA-MB-468 cells after 48 hrs by SRB assay; assay type: functional; conditions: MDA-MB-468, 48 h
TK-10 = assay: Growth inhibition of human TK10 cells after 48 hrs by SRB assay; assay type: functional; conditions: TK-10, 48 h
PC-3 = assay: Growth inhibition of human PC3 cells after 48 hrs by SRB assay; assay type: functional; conditions: PC-3, 48 h
[10] = Growth inhibition of human OVCAR4 cells after 48 hrs by SRB assay; assay type: functional; conditions: OVCAR-4, 48 h
M14 = assay: Growth inhibition of human M14 cells after 48 hrs by SRB assay; assay type: functional; conditions: M14, 48 h
CAKI-1 = assay: Growth inhibition of human CAKI-1 cells after 48 hrs by SRB assay; assay type: functional; conditions: CAKI-1, 48 h
SK-MEL-28 = assay: Growth inhibition of human SK-MEL-28 cells after 48 hrs by SRB assay; assay type: functional; conditions: SK-MEL-28, 48 h
SW-620 = assay: Growth inhibition of human SW620 cells after 48 hrs by SRB assay; assay type: functional; conditions: SW-620, 48 h
UACC-62 = assay: Growth inhibition of human UACC62 cells after 48 hrs by SRB assay; assay type: functional; conditions: UACC-62, 48 h
SF-295 = assay: Growth inhibition of human SF295 cells after 48 hrs by SRB assay; assay type: functional; conditions: SF-295, 48 h
NCI-H322M = assay: Growth inhibition of human NCI-H322M cells after 48 hrs by SRB assay; assay type: functional
Paracentrotus lividus [11] = assay: Antimitotic activity against sea urchin embryo model assessed as cleavage alteration of fertilized egg compound treated at 8 to 20 mins post-fertilization and 45 to 55 mins prior to first mitotic cycle completion measured 2.5 to 5.5 hrs post-fertilization; assay type: functional; procedure, shortened: as §1
RPMI-8226 = assay: Growth inhibition of human RPMI8226 cells after 48 hrs by SRB assay; assay type: functional; conditions: RPMI-8226, 48 h
HOP-62 = assay: Growth inhibition of human HOP62 cells after 48 hrs by SRB assay; assay type: functional; conditions: HOP-62, 48 h
[12] = Growth inhibition of human OVCAR5 cells after 48 hrs by SRB assay; assay type: functional; conditions: OVCAR-5, 48 h
HL-60(TB) = assay: Growth inhibition of human HL-60(TB) cells after 48 hrs by SRB assay; assay type: functional; conditions: HL-60, 48 h
ACHN = assay: Growth inhibition of human ACHN cells after 48 hrs by SRB assay; assay type: functional

Work on `COc1ccc(-c2nn[nH]c2-c2cc(OC)c3c(c2)OCO3)cc1` yielded a GI50 (SK-OV-3) of 0.023 µM, a GI50 [1] of 0.051 µM and a GI50 (CCRF-CEM) of 0.026 µM. The GI50 (SN12C) was 0.061 µM, the GI50 (OVCAR-8) was 0.04 µM and the GI50 [2] was 0.022 µM. The GI50 (786-0) was 0.032 µM, the GI50 [3] was 0.017 µM and the GI50 (COLO 205) was 0.255 µM. The GI50 (HCT-15) was less than 0.01 µM, the GI50 (KM12) was 0.023 µM and the GI50 (A498) was less than 0.01 µM. It also gave a GI50 (NCI-H522) of less than 0.01 µM, a GI50 (MCF7) of less than 0.01 µM and a GI50 (HCT-116) of 0.019 µM. For the same compound, the EC (Paracentrotus lividus [4]) was 0.05 µM, the GI50 (MOLT-4) was 0.063 µM and the GI50 (NCI-H226) was 0.294 µM. It also gave a GI50 [5] of 0.017 µM, a GI50 (HT-29) of 0.034 µM and a GI50 (IGROV-1) of 0.023 µM. It also gave a GI50 [6] of less than 0.01 µM, a GI50 (A549) of 0.024 µM and a GI50 (MDA-MB-231) of 0.045 µM. The GI50 (MDA-MB-435) was less than 0.01 µM, the GI50 [7] was 0.044 µM and the GI50 (SR) was less than 0.01 µM. For the same compound, the GI50 (SK-MEL-5) was 0.029 µM, the GI50 (SNB-75) was 0.016 µM and the GI50 (DU-145) was 0.032 µM. For the same compound, the GI50 (BT-549) was 0.121 µM, the GI50 (K562) was less than 0.01 µM and the GI50 [8] was 23 µM. For the same compound, the GI50 (OVCAR-3) was 0.01 µM, the GI50 (SF-268) was 0.101 µM and the EC (Paracentrotus lividus [9]) was 0.002 µM. The GI50 (NCI-H460) was 0.011 µM, the GI50 (NCI-H23) was 0.033 µM and the GI50 (MDA-MB-468) was 0.019 µM. For the same compound, the GI50 (TK-10) was 14.7 µM, the GI50 (PC-3) was 0.035 µM and the GI50 [10] was 0.518 µM. The GI50 (M14) was 0.013 µM, the GI50 (CAKI-1) was 0.011 µM and the GI50 (SK-MEL-28) was 0.035 µM. The GI50 (SW-620) was 0.014 µM, the GI50 (UACC-62) was less than 0.01 µM and the GI50 (SF-295) was less than 0.01 µM. The GI50 (NCI-H322M) was 0.057 µM, the EC (Paracentrotus lividus [11]) was 0.0005 µM and the GI50 (RPMI-8226) was 0.033 µM. It also gave a GI50 (HOP-62) of less than 0.01 µM, a GI50 [12] of 0.049 µM and a GI50 (HL-60(TB)) of 0.023 µM. The GI50 (ACHN) was 0.04 µM.
